Data set [1] is described as follows: (§1) Immunosuppressive activity in C57BL/6 mouse splenocytes assessed as inhibition of concanavalin A-induced cell proliferation at 90 uM after 72 hrs by MTT assay. As to conditions: C57BL/6, Splenocyte. It counts as functional. In short, it runs like this:
(§2)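 Splenocytes pooled from two spleens of 8-week-old female C57BL/6 mice, red cells lysed with 20 mM Tris-HCl/140 mM NH4Cl, seeded 1.5×10^5/well. Stimulated with 1 μg/mL ConA, compounds diluted from DMSO into RPMI with 10% FCS and 50 μM mercaptoethanol. 72 h at 37 °C, 5% CO2. MTT 4 h, OD 570 nm, sextuplicate. Inhibition = (control OD − treated OD)/control OD × 100.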
(In general: Formazan colour is commonly taken as a measure of viable cells.)

Data set [2] can be described thus: (§3) Immunosuppressive activity in C57BL/6 mouse splenocytes assessed as inhibition of concanavalin A-induced cell proliferation at 30 uM after 72 hrs by MTT assay. Format: functional. Particulars: C57BL/6, Splenocyte. In short, it runs like this: as §2
The subject of data set [3] is Splenocyte. Described as §3. Format: functional. In outline:
as §2

Data set [4] deals with Splenocyte. Described as §1. Format: functional. In short, it runs like this: as §2
Data set [5] in a line: (§4) Immunosuppressive activity in C57BL/6 mouse splenocytes assessed as inhibition of cell proliferation after 72 hrs by MTT assay. It counts as functional, cell-based. As to conditions: C57BL/6, Splenocyte. In short, it runs like this:
as §2

For data set [6], the target named is T1, Tyrosine-protein kinase JAK3 (Homo sapiens, UniProt P52333).
T1 sequence (P52333 whole entry): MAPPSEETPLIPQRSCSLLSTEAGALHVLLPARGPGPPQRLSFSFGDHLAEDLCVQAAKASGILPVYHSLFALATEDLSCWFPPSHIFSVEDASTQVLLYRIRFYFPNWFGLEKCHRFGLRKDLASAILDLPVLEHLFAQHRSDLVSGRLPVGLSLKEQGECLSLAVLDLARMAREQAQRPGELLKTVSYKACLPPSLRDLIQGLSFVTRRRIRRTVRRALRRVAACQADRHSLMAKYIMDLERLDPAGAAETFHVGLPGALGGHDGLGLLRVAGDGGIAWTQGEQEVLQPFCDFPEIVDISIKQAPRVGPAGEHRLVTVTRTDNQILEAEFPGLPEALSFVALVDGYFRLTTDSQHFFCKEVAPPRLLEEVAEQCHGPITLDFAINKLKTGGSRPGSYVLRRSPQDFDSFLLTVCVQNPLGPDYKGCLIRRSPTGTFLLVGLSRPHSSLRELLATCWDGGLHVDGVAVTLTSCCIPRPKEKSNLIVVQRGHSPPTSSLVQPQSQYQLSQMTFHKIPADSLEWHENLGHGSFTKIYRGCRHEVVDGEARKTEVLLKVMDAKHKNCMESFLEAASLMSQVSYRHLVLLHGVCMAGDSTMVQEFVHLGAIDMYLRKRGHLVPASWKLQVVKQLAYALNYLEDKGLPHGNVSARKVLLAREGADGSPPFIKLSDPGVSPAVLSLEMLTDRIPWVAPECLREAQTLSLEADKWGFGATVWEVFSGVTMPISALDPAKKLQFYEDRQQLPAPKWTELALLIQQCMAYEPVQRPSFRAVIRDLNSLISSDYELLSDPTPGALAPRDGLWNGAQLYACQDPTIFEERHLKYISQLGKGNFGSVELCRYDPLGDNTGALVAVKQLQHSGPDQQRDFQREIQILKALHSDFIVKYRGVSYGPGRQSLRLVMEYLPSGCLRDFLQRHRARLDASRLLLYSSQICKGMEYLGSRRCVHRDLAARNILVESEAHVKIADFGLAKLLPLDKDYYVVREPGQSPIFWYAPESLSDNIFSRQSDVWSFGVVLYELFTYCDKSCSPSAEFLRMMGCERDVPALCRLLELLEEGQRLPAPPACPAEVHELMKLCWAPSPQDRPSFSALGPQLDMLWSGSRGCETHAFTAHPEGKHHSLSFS
Kind of data set: Inhibition of recombinant JAK3 after 1 hr. In short, it runs like this:
(§5)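 Recombinant kinase with substrate and 10 μM ATP, 1 h incubation. Compound at 10 final concentrations, 3.16 nM-100 μM. Activity read by AlphaScreen Protein-A detection after bead-mix stop; IC50 derived.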

Data set [7] concerns the target Tyrosine-protein kinase JAK2 (Homo sapiens, UniProt O60674). Put plainly: Inhibition of recombinant JAK2 after 1 hr. In outline:
as §5

Data set [8] relates to Mus musculus. Kind of data set: Immunosuppressive activity in delayed-type hypersensitivity BALB/C mouse model assessed as inhibition of sheep RBC-induced foot-pad swelling at 50 to 120 mg/kg, po qd for 5 days measured after 24 hrs last post dose. Format: functional. Particulars: dose mg/kg 50-120. In outline:
(§6)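 Groups of five female BALB/c mice, 8-9 weeks old, primed iv with 5×10^6 SRBC in PBS. Compound in olive oil given orally daily for 5 days, from priming to challenge. Day 4: 3-4×10^8 SRBC into right hind footpad, PBS into left. Swelling difference read 24 h later; inhibition taken against untreated controls. Mean ± SEM, Dunnett test.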

The nature of data set [9]: Inhibition of recombinant ERK after 1 hr. In short, it runs like this:
as §5

Data set [10] concerns the target Homeodomain-interacting protein kinase 1 (Homo sapiens, UniProt Q86Z02). Put plainly: Inhibition of recombinant HIPK1 after 1 hr. In outline: as §5
The next data set deals with T2, Aurora kinase A (Homo sapiens, UniProt O14965).
T2 sequence (O14965 whole entry): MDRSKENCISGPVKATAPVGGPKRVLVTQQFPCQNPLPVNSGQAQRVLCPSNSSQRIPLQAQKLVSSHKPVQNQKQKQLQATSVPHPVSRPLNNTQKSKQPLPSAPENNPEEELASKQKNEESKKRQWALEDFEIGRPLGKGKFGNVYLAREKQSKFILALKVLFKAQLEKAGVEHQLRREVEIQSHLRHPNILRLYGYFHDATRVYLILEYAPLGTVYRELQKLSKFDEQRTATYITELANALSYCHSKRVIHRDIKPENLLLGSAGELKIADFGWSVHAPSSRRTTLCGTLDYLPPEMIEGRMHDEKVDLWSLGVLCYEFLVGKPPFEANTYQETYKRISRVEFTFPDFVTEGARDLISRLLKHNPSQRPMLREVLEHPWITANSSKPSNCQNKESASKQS
Kind of data set: Inhibition of recombinant aurora A after 1 hr. In short, it runs like this: as §5

In data set [11] the target is Serine/threonine-protein kinase pim-1 (Homo sapiens, UniProt P11309). Put plainly: Inhibition of recombinant Pim1 after 1 hr. In short, it runs like this: as §5
For data set [12], the target named is Tyrosine-protein kinase ABL1 (Homo sapiens, UniProt P00519). Kind of data set: Inhibition of recombinant c-Abl after 1 hr. In short, it runs like this:
as §5

Data set [13] has as its target Vascular endothelial growth factor receptor 2 (Homo sapiens, UniProt P35968). Kind of data set: Inhibition of recombinant KDR after 1 hr. In outline:
as §5

Data set [14] concerns the target Tyrosine-protein kinase Yes (Homo sapiens, UniProt P07947). Kind of data set: Inhibition of recombinant YES after 1 hr. In outline: as §5
The target of data set [15] is High affinity nerve growth factor receptor (Homo sapiens, UniProt P04629). Kind of data set: Inhibition of recombinant TrkA after 1 hr. In outline:
as §5

Data set [16] concerns Splenocyte. The data set is described as §4. It counts as functional, cell-based. In outline: as §2
A short description of data set [17]: Cytotoxicity in C57BL/6 mouse splenocytes assessed as reduction of cell viability at 90 uM after 48 hrs by MTT assay. Format: cell-based. As to conditions: splenocyte.
Data set [18] concerns Mus musculus. Kind of data set: Immunosuppressive activity in delayed-type hypersensitivity BALB/C mouse model assessed as inhibition of sheep RBC-induced foot-pad swelling at 50 mg/kg, po qd for 5 days measured after 24 hrs last post dose. It counts as functional, organism-based. Also on record: dose 50 mg/kg. In short, it runs like this:
as §6

The subject of data set [19] is Mus musculus. Kind of data set: Immunosuppressive activity in delayed-type hypersensitivity po dosed BALB/C mouse model assessed as inhibition of sheep RBC-induced foot-pad swelling administered qd for 5 days measured after 24 hrs last post dose. It counts as functional, organism-based. In short, it runs like this:
as §6

In data set [20] the test system is Mus musculus. Put plainly: Acute toxicity in BALB/C mouse at 50 to 120 mg/kg, po qd for 5 days. Format: organism-based. Also on record: dose 50-120 mg/kg, route oral. Particulars: in vivo, 120 h. In outline: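 Female BALB/C mice, 8-9 weeks old, groups of five. Dosed orally once daily for 5 days in olive oil, from priming to challenge, within a DTH study: primed iv with 5×10^6 SRBC, footpad challenge with SRBC on day 4. Acute toxicity judged by observation against untreated control mice over the 5-day treatment.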

Activity calls are given as the source filed them. The calls are words filed in the database; no cut-off is given here.

Chain of High affinity nerve growth factor receptor (P04629 whole entry): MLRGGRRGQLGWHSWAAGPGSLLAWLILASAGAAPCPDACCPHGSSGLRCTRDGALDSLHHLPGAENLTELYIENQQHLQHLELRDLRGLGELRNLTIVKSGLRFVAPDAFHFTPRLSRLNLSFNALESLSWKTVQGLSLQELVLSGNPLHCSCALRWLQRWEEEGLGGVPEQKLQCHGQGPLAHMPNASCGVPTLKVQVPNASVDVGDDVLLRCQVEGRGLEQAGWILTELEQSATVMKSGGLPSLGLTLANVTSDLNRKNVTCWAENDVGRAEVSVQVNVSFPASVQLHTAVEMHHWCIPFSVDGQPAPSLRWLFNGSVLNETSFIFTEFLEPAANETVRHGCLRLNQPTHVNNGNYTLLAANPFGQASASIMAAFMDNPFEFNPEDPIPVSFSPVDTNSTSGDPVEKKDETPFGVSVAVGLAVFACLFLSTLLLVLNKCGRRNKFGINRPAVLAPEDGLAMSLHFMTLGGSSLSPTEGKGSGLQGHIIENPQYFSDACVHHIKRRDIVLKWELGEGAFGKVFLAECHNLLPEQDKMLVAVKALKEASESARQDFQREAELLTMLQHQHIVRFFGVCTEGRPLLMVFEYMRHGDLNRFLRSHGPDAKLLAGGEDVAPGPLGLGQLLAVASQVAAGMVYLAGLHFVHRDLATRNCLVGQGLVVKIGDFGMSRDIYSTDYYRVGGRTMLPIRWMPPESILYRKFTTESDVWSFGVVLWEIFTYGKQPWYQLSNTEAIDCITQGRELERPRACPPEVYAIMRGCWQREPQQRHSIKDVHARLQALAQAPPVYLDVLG
Chain of Tyrosine-protein kinase Yes (P07947 whole entry): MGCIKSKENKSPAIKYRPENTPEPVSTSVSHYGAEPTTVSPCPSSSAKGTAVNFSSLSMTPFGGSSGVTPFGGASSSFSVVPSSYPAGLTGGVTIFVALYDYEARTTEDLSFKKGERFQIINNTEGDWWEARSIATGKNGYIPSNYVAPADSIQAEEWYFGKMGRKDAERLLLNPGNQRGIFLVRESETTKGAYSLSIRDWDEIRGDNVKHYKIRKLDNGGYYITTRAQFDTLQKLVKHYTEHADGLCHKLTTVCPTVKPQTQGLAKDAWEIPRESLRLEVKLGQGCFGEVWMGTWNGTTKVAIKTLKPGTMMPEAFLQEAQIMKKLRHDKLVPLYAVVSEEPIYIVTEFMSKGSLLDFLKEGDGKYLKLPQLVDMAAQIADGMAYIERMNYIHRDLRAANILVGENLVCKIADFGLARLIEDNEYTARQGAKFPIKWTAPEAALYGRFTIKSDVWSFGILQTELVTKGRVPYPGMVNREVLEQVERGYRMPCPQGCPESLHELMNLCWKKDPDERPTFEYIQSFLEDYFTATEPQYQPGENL
Chain of Tyrosine-protein kinase JAK2 (O60674 whole entry): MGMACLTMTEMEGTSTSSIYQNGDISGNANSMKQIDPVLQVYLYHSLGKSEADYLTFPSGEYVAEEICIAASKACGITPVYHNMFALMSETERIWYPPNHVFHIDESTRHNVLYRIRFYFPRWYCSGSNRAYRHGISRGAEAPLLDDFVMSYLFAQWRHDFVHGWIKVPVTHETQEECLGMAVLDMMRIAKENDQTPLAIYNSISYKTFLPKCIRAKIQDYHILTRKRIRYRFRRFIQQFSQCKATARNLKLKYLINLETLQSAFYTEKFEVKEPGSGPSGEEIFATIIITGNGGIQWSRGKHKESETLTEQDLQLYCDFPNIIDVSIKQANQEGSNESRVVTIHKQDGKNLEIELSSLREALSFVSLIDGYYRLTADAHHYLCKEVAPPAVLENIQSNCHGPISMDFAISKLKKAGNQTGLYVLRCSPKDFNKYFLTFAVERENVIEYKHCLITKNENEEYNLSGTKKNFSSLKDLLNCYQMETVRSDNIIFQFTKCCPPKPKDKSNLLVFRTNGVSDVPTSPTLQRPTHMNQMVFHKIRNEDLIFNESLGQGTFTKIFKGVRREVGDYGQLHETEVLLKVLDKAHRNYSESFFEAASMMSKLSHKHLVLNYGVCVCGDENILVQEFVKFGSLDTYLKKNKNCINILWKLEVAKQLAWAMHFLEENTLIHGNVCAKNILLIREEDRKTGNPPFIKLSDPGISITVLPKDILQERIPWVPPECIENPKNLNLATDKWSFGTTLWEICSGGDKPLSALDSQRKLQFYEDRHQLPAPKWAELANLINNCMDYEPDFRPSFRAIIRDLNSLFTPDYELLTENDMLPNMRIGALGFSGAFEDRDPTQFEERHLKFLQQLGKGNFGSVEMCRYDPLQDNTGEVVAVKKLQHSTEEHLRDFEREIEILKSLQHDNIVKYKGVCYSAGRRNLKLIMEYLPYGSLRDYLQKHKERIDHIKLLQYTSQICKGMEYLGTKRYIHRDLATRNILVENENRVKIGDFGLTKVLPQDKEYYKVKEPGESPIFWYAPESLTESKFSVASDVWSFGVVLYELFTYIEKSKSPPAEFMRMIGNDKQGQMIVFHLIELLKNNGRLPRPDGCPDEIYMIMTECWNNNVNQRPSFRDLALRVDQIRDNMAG
Chain of Serine/threonine-protein kinase pim-1 (P11309 whole entry): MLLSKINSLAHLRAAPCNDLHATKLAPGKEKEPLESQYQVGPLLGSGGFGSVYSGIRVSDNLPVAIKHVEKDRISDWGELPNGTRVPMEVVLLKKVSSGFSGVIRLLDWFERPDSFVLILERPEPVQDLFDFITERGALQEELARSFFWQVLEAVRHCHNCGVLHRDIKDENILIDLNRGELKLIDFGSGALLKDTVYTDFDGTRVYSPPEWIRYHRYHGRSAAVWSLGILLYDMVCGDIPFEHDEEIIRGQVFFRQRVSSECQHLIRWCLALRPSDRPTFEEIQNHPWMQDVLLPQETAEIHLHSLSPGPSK
Chain of Homeodomain-interacting protein kinase 1 (Q86Z02 whole entry): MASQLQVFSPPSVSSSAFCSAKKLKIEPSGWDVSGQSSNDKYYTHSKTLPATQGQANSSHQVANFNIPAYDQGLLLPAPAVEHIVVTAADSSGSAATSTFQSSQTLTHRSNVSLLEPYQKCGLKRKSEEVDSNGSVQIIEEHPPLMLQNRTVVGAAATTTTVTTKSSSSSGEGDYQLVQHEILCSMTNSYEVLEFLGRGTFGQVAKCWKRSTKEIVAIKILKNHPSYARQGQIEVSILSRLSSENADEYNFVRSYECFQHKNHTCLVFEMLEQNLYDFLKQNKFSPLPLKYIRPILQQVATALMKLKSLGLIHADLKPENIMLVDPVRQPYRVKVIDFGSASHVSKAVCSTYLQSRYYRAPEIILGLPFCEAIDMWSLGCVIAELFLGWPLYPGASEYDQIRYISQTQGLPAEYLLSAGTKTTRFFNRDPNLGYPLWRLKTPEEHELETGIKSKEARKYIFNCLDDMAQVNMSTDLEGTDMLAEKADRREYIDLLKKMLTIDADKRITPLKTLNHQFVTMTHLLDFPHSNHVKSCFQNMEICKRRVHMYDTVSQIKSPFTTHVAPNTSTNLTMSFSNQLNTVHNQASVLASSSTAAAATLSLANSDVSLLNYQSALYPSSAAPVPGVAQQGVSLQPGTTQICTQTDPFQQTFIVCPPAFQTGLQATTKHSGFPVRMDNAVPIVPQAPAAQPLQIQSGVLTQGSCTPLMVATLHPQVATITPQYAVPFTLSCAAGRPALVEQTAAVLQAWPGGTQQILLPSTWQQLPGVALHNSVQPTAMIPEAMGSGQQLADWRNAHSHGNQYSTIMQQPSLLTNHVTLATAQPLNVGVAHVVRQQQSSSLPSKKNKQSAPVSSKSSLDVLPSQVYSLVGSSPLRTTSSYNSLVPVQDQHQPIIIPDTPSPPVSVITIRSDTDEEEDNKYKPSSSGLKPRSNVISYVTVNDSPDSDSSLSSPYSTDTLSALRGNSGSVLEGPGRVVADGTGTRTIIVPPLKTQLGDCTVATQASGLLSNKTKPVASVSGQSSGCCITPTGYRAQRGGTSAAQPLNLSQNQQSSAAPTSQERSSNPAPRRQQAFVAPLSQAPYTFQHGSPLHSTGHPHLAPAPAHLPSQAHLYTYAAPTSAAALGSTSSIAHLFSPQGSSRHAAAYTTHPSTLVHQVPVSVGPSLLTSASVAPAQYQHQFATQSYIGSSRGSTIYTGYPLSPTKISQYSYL

What is called inhibition is the relative decrease from the control value, in per cent. In the case of `O=C(CCc1cn(Cc2ccc(Cl)cc2)c2ccccc12)Nc1cccnc1`, the inhibition at 90 µM in data set [1] amounted to 40%. Moreover, the inhibition at 30 µM in data set [2] amounted to 28%.

For `O=C(CCc1cn(Cc2ccc(Cl)cc2)c2ccccc12)Nc1cccc2cnccc12`, the inhibition at 90 µM in data set [1] turned out to be 17%. For the same compound, the inhibition entry in the data set with Splenocyte [3] is “inactive”.

Regarding `O=C(CCc1cn(Cc2ccc(Cl)cc2)c2ccccc12)Nc1ccccc1`, the inhibition entry with Splenocyte [4] and in the data set with Splenocyte [3] was “inactive” each time.

Consider `O=C(CCc1cn(Cc2ccc(Cl)cc2)c2ccccc12)Nc1ccc(C(F)(F)F)cc1`, for which the inhibition at 90 µM in data set [1] came to 18%.

On to `O=C(CCc1cn(Cc2ccc(Cl)cc2)c2ccccc12)Nc1ccnc2ccccc12`, for which, in data set [1], the inhibition at 90 µM was determined as 37%. Also, the inhibition at 30 µM in [2] stood at 20%.

In the case of `O=C(CCc1cn(Cc2ccc(Cl)cc2)c2ccccc12)Nc1ccccn1`, the inhibition at 90 µM in data set [1] came out at 26%. The inhibition entry with Splenocyte [3] is “inactive”.

By IC50 is commonly meant the concentration at which inhibition is half-maximal. Turning to `O=C(CCc1cn(Cc2ccc(Cl)cc2)c2ccccc12)Nc1ccncc1`, the inhibition at 90 µM in [1] stood at 87%. The inhibition at 30 µM in data set [2] amounted to 19%. For the same compound, the IC50 in [5] was 17 µM; in data set [6], 52 µM; in data set [7], 134 µM; in [9], above 100 µM; in data set [10] it was above 100 µM; on Aurora kinase A it was above 100 µM. For the same compound, the IC50 in data set [11] is above 100 µM; in data set [12], above 100 µM; in data set [13], 26 µM; in [14] it was 30 µM; in [15], above 100 µM. For the same compound, the “inhibition (INH)” value in the data set with Mus musculus [8] is reported as 69%.

Regarding `O=C(CCc1cn(Cc2ccc(Cl)cc2)c2ccccc12)Nc1cccc2ncccc12`, the inhibition result with Splenocyte [4] and in the data set on Splenocyte [3] was “inactive” throughout.

Consider `N#Cc1ccc(NC(=O)CCc2cn(Cc3ccc(Cl)cc3)c3ccccc23)cc1`, for which, in data set [1], the inhibition at 90 µM came to 78%. The inhibition at 30 µM in [2] turned out to be 30%.

Take `O=C(CCc1cn(Cc2ccc(Cl)cc2)c2ccccc12)Nc1ccc([N+](=O)[O-])cc1`: the inhibition at 90 µM in data set [1] was determined as 92%. Further, in data set [2], the inhibition at 30 µM is 87%. In addition, the IC50 in data set [5] was 19.8 µM; in [6], 34.2 µM; in [7] it was 107 µM; in [9], above 100 µM; in data set [10], above 100 µM; at Aurora kinase A, above 100 µM. The half-inhibitory concentration (IC50) in data set [11] is above 100 µM; in data set [12], above 100 µM; in [13], 33.2 µM; in data set [14], 38.1 µM; in [15] it was above 100 µM. The inhibition result in the data set on Splenocyte [16] and in the data set on Mus musculus [19] was “Dose-dependent effect” in each case. Besides, the Activity entry (in [17]; with Mus musculus [20]) was “Non-toxic” throughout. For the same compound, in the data set on Mus musculus [18], the inhibition entry is “Active”.

Regarding `O=C(CCc1cn(Cc2ccc(Cl)cc2)c2ccccc12)Nc1ccc2ncccc2c1`, in data set [1], the inhibition at 90 µM turned out to be 86%. Moreover, the inhibition entry in the data set on Splenocyte [3] is “inactive”.

As for `Nc1ccc(NC(=O)CCc2cn(Cc3ccc(Cl)cc3)c3ccccc23)cc1`, the inhibition result with Splenocyte [4] and in the data set on Splenocyte [3] was “inactive” in each case.

For the origin of these results see ChEMBL document CHEMBL1221237, “Synthesis of N-aryl-3-(indol-3-yl)propanamides and their immunosuppressive activities” (Bioorg Med Chem Lett, 2010).
